Data as given in ChEMBL document CHEMBL4765234 (J Med Chem, 2016).
pEC50, pKi: −log10 of the molar value. Calls of active or inactive are those of the source. No cut-off for these calls is given here.

Tests used:
Rattus norvegicus [1] = assay: Hypoglycemic activity in Zucker fatty diabetes mellitus rat model assessed as reduction in blood glucose level at 3 mg/kg, po administered for 21 days and measured at 10 to 60 mins post glucose challenge on day 1 by OGTT; assay type: functional, organism-based; conditions: time 21.0 day
Rattus norvegicus [2] = assay: Hypoglycemic activity in Zucker fatty diabetes mellitus rat model assessed as increase in insulin levels in plasma at 3 mg/kg, po administered for 21 days and measured at 10 to 60 mins post glucose challenge on day 1 by OGTT; assay type: functional, organism-based; conditions: time 21.0 day
[3] = molecular target: T1, Free fatty acid receptor 1 (Homo sapiens, UniProt O14842); assay: Agonist activity at human recombinant full length GPR40 overexpressed in human HEK293 cells assessed as increase in intracellular calcium level measured over 3 mins by calcium 4 dye based FLIPR assay relative to 100 uM linoleic acid; assay type: functional, cell-based; conditions: filed as agonist
How it was run: (§1)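 HEK293 cells overexpressing hGPR40 (25K/well) were cultured overnight in DMEM/F12 with 0.2% FBS and geneticin. Compound was tested at 40 μM–0.1 nM final (20-point, 1% DMSO), and FLIPR fluorescence was read over 3 min.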

[4] = molecular target: T1, Free fatty acid receptor 1; assay: Displacement of [3H]-TAK-875 from human recombinant full-length GPR40 expressed in human HEK293 cell membrane incubated for 2 hrs by solid scintillation counting method; assay type: cell membranes
[5] = molecular target: Free fatty acid receptor 1 (Mus musculus, UniProt Q76JU9); assay: Agonist activity at Prolink-tagged mouse GPR40 fused with EA-tagged beta-arrestin expressed in human U2OS cells assessed as induction of beta-arrestin recruitment measured after 90 mins by beta-galactosidase based PathHunter assay; assay type: cell-based
How it was run: (§2)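 PathHunter β-gal complementation. Cells were incubated overnight at 5000/well in medium with 1% heat-inactivated FBS. Compound was added as a 20-point 2-fold series from a top final of 100 μM (1% DMSO) for 90 min at 37 °C, followed by detection reagents and chemiluminescence read after 1 h at rt.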

[6] = molecular target: Free fatty acid receptor 1 (Rattus norvegicus, UniProt Q8K3T4); assay: Agonist activity at Prolink-tagged rat GPR40 fused with EA-tagged beta-arrestin expressed in human U2OS cells assessed as induction of beta-arrestin recruitment measured after 90 mins by beta-galactosidase based PathHunter assay; assay type: cell-based; how it was run: as §2
[7] = molecular target: Free fatty acid receptor 1 (Rattus norvegicus) (UniProt Q8K3T4); assay: Agonist activity at Prolink-tagged rat GPR40 fused with EA-tagged beta-arrestin expressed in human U2OS cells assessed as induction of beta-arrestin recruitment measured after 90 mins by beta-galactosidase based PathHunter assay relative to control; assay type: cell-based; conditions: filed as agonist; how it was run: as §2
[8] = molecular target: T2, Peroxisome proliferator-activated receptor gamma (Homo sapiens) (UniProt P37231); assay: Displacement of [3H]-[…] from PPARgamma (unknown origin) expressed in baculovirus infected Sf9 insect cells upto 30 uM measured after 10 hrs by microbeta scintillation counting analysis; conditions: dose microM <=30, time 10.0 hrs
T2 sequence (whole entry): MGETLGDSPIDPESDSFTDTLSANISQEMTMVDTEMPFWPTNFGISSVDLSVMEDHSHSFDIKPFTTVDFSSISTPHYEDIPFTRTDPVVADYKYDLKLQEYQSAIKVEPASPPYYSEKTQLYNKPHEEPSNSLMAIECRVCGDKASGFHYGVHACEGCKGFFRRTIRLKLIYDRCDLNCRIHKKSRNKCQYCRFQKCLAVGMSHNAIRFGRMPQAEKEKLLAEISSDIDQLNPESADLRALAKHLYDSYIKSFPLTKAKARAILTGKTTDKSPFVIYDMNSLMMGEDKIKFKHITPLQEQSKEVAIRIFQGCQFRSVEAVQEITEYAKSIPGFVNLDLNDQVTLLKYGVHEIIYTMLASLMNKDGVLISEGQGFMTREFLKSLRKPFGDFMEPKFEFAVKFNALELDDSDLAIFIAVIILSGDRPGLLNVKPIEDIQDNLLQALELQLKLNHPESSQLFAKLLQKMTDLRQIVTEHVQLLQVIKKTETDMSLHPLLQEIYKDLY
How it was run: (§3)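 Scintillation proximity assay. Sf9 lysates with baculovirus-expressed PPARα (0.3 μg), PPARδ (0.5 μg) or PPARγ (1.25 μg), each with RXRα, were bound via biotinylated DR2 oligo (0.126 nM) to streptavidin yttrium silicate beads. Buffer was HEPES pH 7.8 with KCl, MgCl2, DTT, CHAPS, 14% glycerol and salmon sperm DNA. A 3H reference agonist ligand was used, with 11 compound concentrations, for 10 h. Nonspecific binding was defined with 10000 nM unlabeled reference. Ki was derived from IC50.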

[9] = molecular target: T3, Peroxisome proliferator-activated receptor delta (Homo sapiens) (UniProt Q03181); assay: Displacement of [3H]-[…] from PPARdelta (unknown origin) expressed in baculovirus infected Sf9 insect cells upto 30 uM measured after 10 hrs by microbeta scintillation counting analysis; conditions: dose microM <=30, time 10.0 hrs; how it was run: as §3
T3 sequence (whole entry): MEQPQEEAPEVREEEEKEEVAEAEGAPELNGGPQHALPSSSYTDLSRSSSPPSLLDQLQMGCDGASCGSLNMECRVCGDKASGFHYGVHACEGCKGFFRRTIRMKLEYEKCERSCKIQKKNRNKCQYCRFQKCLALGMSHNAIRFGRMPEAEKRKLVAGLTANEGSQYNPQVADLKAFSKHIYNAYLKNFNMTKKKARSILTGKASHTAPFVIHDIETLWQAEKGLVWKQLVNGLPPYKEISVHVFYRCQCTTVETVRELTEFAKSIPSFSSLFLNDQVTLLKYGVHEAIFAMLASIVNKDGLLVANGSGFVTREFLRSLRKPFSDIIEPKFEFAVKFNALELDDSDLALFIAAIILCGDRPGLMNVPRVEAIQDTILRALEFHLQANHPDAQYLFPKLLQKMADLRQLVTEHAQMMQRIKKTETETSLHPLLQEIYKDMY

[10] = molecular target: T4, Peroxisome proliferator-activated receptor alpha (Homo sapiens) (UniProt Q07869); assay: Displacement of [3H]-[…] from PPARalpha (unknown origin) expressed in baculovirus infected Sf9 insect cells upto 30 uM measured after 10 hrs by microbeta scintillation counting analysis; conditions: dose microM <=30, time 10.0 hrs; how it was run: as §3
T4 sequence (whole entry): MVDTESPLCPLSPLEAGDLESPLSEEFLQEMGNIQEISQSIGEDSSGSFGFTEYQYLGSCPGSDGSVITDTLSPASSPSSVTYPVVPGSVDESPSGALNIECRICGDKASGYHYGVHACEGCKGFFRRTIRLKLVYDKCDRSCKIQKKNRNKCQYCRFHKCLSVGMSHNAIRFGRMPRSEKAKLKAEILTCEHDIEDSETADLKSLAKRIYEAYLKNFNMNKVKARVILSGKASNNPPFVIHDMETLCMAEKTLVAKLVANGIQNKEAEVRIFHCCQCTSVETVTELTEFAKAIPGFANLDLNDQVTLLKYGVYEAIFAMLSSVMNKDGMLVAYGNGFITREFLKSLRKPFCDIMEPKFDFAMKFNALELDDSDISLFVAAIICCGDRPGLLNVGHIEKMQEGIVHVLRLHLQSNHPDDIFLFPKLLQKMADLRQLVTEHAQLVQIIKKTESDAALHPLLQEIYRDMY

[11] = molecular target: T1, Free fatty acid receptor 1; assay: Agonist activity at human recombinant full length GPR40 overexpressed in human HEK293 cells assessed as increase in inositol phosphate accumulation in presence of terbium cryptate-labeled anti IP1/d2-labelled IP1 measured after 120 mins by HTRF assay relative to AMG837; assay type: functional, cell-based; conditions: filed as agonist
How it was run: (§4)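 HEK293 hGPR40 cells (20K/well) were cultured overnight, washed, and held in IP1 stimulation buffer. IP-1 was measured by competitive HTRF immunoassay with terbium cryptate anti-IP1 mAb and d2-labelled IP1.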

[12] = molecular target: T1, Free fatty acid receptor 1; assay: Agonist activity at human recombinant full length GPR40 overexpressed in human HEK293 cells assessed as increase in intracellular calcium level measured over 3 mins by calcium 4 dye based FLIPR assay; assay type: functional, cell-based; how it was run: as §1
[13] = molecular target: T1, Free fatty acid receptor 1; assay: Agonist activity at human recombinant full-length Prolink-tagged GPR40 fused with EA-tagged beta-arrestin expressed in human HEK293 cells assessed as induction of beta-arrestin recruitment measured after 90 mins by beta-galactosidase based PathHunter assay relative to control; assay type: cell-based; conditions: filed as agonist; how it was run: as §2
[14] = molecular target: Free fatty acid receptor 1 (Mus musculus) (UniProt Q76JU9); assay: Agonist activity at Prolink-tagged mouse GPR40 fused with EA-tagged beta-arrestin expressed in human U2OS cells assessed as induction of beta-arrestin recruitment measured after 90 mins by beta-galactosidase based PathHunter assay relative to control; assay type: cell-based; conditions: filed as agonist; how it was run: as §2
[15] = molecular target: Voltage-gated inwardly rectifying potassium channel KCNH2 (Homo sapiens, UniProt Q12809); assay: Inhibition of human ERG
[16] = molecular target: T1, Free fatty acid receptor 1; assay: Agonist activity at human recombinant full-length Prolink-tagged GPR40 fused with EA-tagged beta-arrestin expressed in human HEK293 cells assessed as induction of beta-arrestin recruitment measured after 90 mins by beta-galactosidase based PathHunter assay; assay type: cell-based; how it was run: as §2
[17] = Protein binding in plasma (unknown origin) by equilibrium dialysis method; assay type: ADME, cell-free; conditions: human, read-out: PPB
How it was run: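 Plasma protein binding measured by equilibrium dialysis.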

[18] = molecular target: T1, Free fatty acid receptor 1; assay: Agonist activity at human recombinant full length GPR40 overexpressed in human HEK293 cells assessed as increase in inositol phosphate accumulation in presence of terbium cryptate-labeled anti IP1/d2-labelled IP1 measured after 120 mins by HTRF assay; assay type: functional, cell-based; how it was run: as §4
[19] = AUC in hyperglycemic Balb/c mouse plasma at 29.4 mg/kg measured upto 60 mins; assay type: ADME, organism-based; design: dose 29.4 mg/kg, time <=60
Mus musculus = assay: Hypoglycemic activity in Balb/c mouse assessed as effective dose causing reduction in blood glucose level administered orally 60 mins prior to glucose challenge measured for 60 mins by IPGTT; assay type: functional; conditions: po, 1 h
[20] = AUC in hyperglycemic Balb/c mouse plasma at 1 mg/kg measured upto 60 mins; assay type: ADME, organism-based; design: dose 1 mg/kg, time <=60
[21] = Drug distribution in C57BL/6 mouse colon at 3 microg/kg, iv administered as single dose observed at 20 to 40 mins by LC-MS/MS analysis; assay type: ADME, organism-based; conditions: in vivo, 0.003 mg/kg, time 20-40 min, dose 3 µg/kg
How it was run: (§5)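 Tracer microdose study in fed male C57BL/6 mice: single 3 μg/kg IV dose in 25% HP-BCD. Mice were killed by cervical dislocation, and spleen, ascending colon, skeletal muscle and plasma were sampled at 20 and 40 min.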

[22] = Drug distribution in C57BL/6 mouse spleen at 3 microg/kg, iv administered as single dose observed at 20 to 40 mins by LC-MS/MS analysis; assay type: ADME, organism-based; conditions: in vivo, 0.003 mg/kg, time 20-40 min, dose 3 µg/kg; how it was run: as §5
[23] = Protein binding in C57BL/6 mouse plasma at 3 microg/kg, iv by LC-MS/MS analysis; assay type: ADME, organism-based; conditions: in vivo, 0.003 mg/kg, dose 3 µg/kg
[24] = molecular target: Free fatty acid receptor 1 (Mus musculus) (UniProt Q76JU9); assay: Agonist activity at GPR40 in mouse MIN6 cells assessed as induction of glucose-mediated insulin secretion incubated for 2 hrs by ELISA; assay type: cell-based; conditions: filed as agonist
How it was run: (§6)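 Glucose-dependent insulin secretion in mouse MIN6 cells or rat islet cells, scored as secretion above the glucose-alone level.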

[25] = molecular target: Free fatty acid receptor 1 (Rattus norvegicus) (UniProt Q8K3T4); assay: Agonist activity at GPR40 in Sprague-Dawley rat pancreatic islets assessed as induction of glucose-mediated insulin secretion measured after 90 mins in EBSS buffer by ELISA; assay type: tissue-based; conditions: Pancreatic islet, filed as agonist; how it was run: as §6

Free fatty acid receptor 1 (Mus musculus), sequence (Q76JU9 whole entry, the tested form may be a part): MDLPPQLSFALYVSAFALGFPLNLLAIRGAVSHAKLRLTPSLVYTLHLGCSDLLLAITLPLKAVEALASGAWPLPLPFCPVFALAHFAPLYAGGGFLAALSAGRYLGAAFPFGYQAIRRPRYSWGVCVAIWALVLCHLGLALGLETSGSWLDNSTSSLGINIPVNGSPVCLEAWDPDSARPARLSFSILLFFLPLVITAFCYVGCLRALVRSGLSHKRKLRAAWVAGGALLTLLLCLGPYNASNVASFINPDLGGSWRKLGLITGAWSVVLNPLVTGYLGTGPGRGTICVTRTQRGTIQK
T1 sequence (O14842 whole entry): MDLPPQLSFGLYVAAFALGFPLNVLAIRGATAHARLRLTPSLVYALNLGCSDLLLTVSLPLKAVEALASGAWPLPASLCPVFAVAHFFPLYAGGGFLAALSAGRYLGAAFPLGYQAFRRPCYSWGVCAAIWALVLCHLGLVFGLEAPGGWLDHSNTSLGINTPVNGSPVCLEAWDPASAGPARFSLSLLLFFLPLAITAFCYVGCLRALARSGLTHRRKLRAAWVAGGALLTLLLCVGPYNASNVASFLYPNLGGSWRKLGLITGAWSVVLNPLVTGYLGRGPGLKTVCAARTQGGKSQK
Free fatty acid receptor 1 (Rattus norvegicus), sequence (Q8K3T4 whole entry, the tested form may be a part): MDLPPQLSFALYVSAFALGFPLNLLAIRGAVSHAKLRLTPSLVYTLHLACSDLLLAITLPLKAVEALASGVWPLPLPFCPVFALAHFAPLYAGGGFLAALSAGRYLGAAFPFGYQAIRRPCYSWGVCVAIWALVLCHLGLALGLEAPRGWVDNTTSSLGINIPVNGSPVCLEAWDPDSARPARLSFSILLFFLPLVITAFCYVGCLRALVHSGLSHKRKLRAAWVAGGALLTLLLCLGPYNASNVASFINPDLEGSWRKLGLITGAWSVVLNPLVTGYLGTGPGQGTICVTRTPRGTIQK
Free fatty acid receptor 1 (Mus musculus, UniProt Q76JU9), sequence (Q76JU9 whole entry, the tested form may be a part): as the sequence (Q76JU9 whole entry, the tested form may be a part) above
Free fatty acid receptor 1 (Rattus norvegicus, UniProt Q8K3T4), sequence (Q8K3T4 whole entry, the tested form may be a part): as the sequence (Q8K3T4 whole entry, the tested form may be a part) above
Voltage-gated inwardly rectifying potassium channel KCNH2, sequence (Q12809 whole entry, the tested form may be a part): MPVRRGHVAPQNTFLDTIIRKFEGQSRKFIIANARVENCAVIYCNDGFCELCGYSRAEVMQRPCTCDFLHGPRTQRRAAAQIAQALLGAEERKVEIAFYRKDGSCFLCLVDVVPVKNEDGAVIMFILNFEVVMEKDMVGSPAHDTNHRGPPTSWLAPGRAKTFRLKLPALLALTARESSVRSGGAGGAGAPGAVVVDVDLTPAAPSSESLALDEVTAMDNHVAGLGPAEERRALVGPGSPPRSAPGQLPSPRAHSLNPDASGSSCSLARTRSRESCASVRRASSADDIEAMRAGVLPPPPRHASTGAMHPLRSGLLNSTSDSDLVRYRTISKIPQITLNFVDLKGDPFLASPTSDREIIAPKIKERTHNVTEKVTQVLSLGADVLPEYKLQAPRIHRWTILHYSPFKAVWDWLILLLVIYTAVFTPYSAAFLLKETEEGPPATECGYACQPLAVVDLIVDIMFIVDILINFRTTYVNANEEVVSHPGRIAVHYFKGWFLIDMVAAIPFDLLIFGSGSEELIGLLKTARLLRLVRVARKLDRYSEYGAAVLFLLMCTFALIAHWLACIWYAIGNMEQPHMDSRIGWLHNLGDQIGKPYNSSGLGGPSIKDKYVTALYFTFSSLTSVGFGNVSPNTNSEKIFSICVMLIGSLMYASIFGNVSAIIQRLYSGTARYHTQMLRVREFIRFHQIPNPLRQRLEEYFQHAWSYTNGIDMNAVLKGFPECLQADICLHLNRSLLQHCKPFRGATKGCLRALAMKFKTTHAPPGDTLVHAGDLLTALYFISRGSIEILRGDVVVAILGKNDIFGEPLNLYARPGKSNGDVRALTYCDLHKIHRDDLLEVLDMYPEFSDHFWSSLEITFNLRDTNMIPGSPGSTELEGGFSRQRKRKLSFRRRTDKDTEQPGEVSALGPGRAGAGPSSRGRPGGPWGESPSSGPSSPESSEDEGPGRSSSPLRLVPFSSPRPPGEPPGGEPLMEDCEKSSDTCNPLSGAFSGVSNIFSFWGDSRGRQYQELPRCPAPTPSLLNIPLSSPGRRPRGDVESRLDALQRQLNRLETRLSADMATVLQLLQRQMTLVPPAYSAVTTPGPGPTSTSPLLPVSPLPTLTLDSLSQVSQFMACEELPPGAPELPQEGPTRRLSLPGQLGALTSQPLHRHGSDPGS

SMILES | pEC50 [5] | pEC50 [6] | Emax [7] [%] | Activity [8] | Activity [9] | Activity [10] | Emax [14] [%] | fraction unbound [17] | ED90 (Mus musculus) [mg/kg] | also measured
CN(CCOc1ccc(CC2SC(=O)NC2=O)cc1)c1ccccn1 (centres undefined) |  |  |  |  |  |  |  |  |  | Activity (Rattus norvegicus [1]): inactive; Activity (Rattus norvegicus [2]): inactive
CC#C[C@@H](CC(=O)O)c1ccc(OCc2ccc(CN3CCC4(C=Cc5ccccc54)CC3)c(OC)c2)cc1 | 8.85 | 8.52 | 119 | inactive | inactive | inactive | 128 | < 0.01 |  | Emax [3]: 61%; pKi [4]: 8.60; Emax [11]: 345%; pEC50 [12]: 7.77; Emax [13]: 140%; pKi [15]: 5.20; pEC50 [16]: 8.00; pEC50 [18]: 8.13
Cc1cc(OCCCS(C)(=O)=O)cc(C)c1-c1cccc(COc2ccc3c(c2)OC[C@H]3CC(=O)O)c1 |  |  |  | inactive | inactive | inactive |  | < 0.01 | 29.4 | AUC at 1 h [19]: 7370 ng·h/mL
CC#C[C@@H](CC(=O)O)c1ccc(OCc2cccc(-c3ccc(C(F)(F)F)cc3)c2)cc1 | 8.82 | 8.49 | 148 | inactive | inactive | inactive | 137 | < 0.01 | 1 | AUC at 1 h [20]: 33900 ng·h/mL; Drug uptake [21]: Not Active; Drug uptake [22]: Not Active; PPB [23]: Active; Activity [24]: Active; Activity [25]: Active
